Measured values published in ChEMBL document CHEMBL1145249, “A potent and selective nonpeptide antagonist of the melanocortin-4 receptor induces food intake in satiated mice” (Bioorg Med Chem Lett, 2005).

Assays:
Melanocortin receptor 4 [1] = biological target: T1, Melanocortin receptor 4 (Homo sapiens, UniProt P32245); test: Binding affinity for melanocortin-4 receptor transfected in HEK 293 cells using [125I]NDP-MSH as radioligand; format: cell-based, HEK293
Melanocortin receptor 4 [2] = biological target: T1, Melanocortin receptor 4; test: Intrinsic activity towards human alpha-MSH stimulated cAMP level in HEK293 cells by 10 uM compound
Melanocortin receptor 3 = Melanocortin receptor 3 (Homo sapiens, UniProt P41968); test: Binding affinity for melanocortin-3 receptor transfected in HEK 293 cells using [125I]NDP-MSH as radioligand; format: cell-based, HEK293
Outline: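 Competition binding at human MC3 or MC4 receptor stably transfected into HEK293 cells, displacing [125I]-NDP-MSH radioligand; Ki reported; values averaged from three or more independent measurements.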

[3] = biological target: T2, Melanocyte-stimulating hormone receptor (Homo sapiens, UniProt Q01726); test: Binding affinity at melanocortin-1 receptor stably transfected in HEK 293 cells using [125I]NDP-MSH as radiolabeled; format: cell-based, HEK293
Outline: (§1)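 Competition binding at human MC1 or MC5 receptor stably expressed in HEK293 cells, with [125I]-NDP-MSH as the displaced radioligand; Ki determined.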
Target sequence in this assay (Q01726 whole entry): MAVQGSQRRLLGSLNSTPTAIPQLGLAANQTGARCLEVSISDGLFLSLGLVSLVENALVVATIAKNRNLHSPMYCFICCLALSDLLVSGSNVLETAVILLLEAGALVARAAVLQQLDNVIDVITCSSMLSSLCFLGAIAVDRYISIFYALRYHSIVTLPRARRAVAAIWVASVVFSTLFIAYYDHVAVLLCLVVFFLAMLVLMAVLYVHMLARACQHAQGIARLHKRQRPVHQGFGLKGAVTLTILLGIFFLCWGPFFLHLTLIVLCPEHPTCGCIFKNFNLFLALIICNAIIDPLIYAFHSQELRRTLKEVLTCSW

Melanocortin receptor 5 = Melanocortin receptor 5 (Homo sapiens, UniProt P33032); test: Binding affinity at melanocortin-5 receptor stably transfected in HEK 293 cells using [125I]NDP-MSH as radiolabeled; format: cell-based, HEK293; outline: as §1
[4] = biological target: T2, Melanocyte-stimulating hormone receptor; test: Percent inhibition of human melanocortin 1 receptor at 10 uM concentration
Target sequence in this assay (Q01726 whole entry, looked up): as the sequence (Q01726 whole entry) above

Melanocortin receptor 4 [5] = biological target: T1, Melanocortin receptor 4; test: Intrinsic activity towards human alpha-MSH stimulated cAMP level in HEK293 cells

Sequence of Melanocortin receptor 5 (P33032 whole entry): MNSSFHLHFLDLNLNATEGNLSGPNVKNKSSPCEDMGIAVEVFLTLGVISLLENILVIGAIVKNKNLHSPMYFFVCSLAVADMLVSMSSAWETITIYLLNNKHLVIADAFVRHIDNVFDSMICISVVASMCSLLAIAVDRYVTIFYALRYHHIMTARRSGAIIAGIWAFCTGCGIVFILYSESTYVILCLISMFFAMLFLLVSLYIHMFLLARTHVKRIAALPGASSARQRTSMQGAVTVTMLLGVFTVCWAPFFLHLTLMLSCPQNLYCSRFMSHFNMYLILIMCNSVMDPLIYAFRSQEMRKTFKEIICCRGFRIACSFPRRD
Sequence of Melanocortin receptor 3 (P41968 whole entry): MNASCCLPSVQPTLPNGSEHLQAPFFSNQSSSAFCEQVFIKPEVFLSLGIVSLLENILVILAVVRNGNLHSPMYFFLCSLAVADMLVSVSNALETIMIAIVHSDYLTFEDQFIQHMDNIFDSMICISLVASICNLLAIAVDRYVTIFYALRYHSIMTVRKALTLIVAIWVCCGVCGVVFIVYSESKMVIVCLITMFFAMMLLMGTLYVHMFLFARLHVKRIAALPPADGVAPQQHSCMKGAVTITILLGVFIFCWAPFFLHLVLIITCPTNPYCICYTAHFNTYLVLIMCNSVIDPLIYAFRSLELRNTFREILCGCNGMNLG
T1 sequence (P32245 whole entry): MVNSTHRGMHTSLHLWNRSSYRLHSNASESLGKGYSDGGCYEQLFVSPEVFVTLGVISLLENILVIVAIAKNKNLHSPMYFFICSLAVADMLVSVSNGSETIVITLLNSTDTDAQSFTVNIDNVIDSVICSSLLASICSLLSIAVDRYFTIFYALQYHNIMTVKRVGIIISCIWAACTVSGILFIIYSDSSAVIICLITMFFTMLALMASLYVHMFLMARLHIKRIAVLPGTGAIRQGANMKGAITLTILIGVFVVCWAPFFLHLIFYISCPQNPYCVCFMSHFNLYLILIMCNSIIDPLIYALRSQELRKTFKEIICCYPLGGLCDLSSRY

Ki (Melanocortin receptor 4 [1]) | Ki (Melanocortin receptor 3) | SMILES | further results
0.0046 µM | 0.8 µM | CCOC(=O)N[C@H](Cc1ccc(Cl)cc1Cl)C(=O)N1CCN(c2ccccc2CNCCc2cccs2)CC1 | –
0.0014 µM | 0.45 µM | CC(C)NC(=O)N[C@H](Cc1ccc(Cl)cc1Cl)C(=O)N1CCN(c2ccccc2CNCCc2cccs2)CC1 | –
0.0032 µM | 0.79 µM | O=C(N[C@H](Cc1ccc(Cl)cc1Cl)C(=O)N1CCN(c2ccccc2CNCCc2cccs2)CC1)OCCF | Ki [3]: 1 µM; Ki (Melanocortin receptor 5): 0.56 µM
0.0045 µM | 1.3 µM | CC(C)OC(=O)N[C@H](Cc1ccc(Cl)cc1Cl)C(=O)N1CCN(c2ccccc2CNCCc2cccs2)CC1 | inhibition [4]: 9%; Ki (Melanocortin receptor 5): 0.68 µM
0.0017 µM | 0.79 µM | CCNC(=O)N[C@H](Cc1ccc(Cl)cc1Cl)C(=O)N1CCN(c2ccccc2CNCCc2cccs2)CC1 | inhibition [4]: 18%; Ki (Melanocortin receptor 5): 0.3 µM
0.014 µM | – | CS(=O)(=O)N[C@H](Cc1ccc(Cl)cc1Cl)C(=O)N1CCN(c2ccccc2CNCCc2cccs2)CC1 | IA (Melanocortin receptor 4 [2]): < 3%
0.005 µM | 0.81 µM | COC(=O)N[C@H](Cc1ccc(Cl)cc1Cl)C(=O)N1CCN(c2ccccc2CNCCc2cccs2)CC1 | –
0.0028 µM | 0.83 µM | COC(=O)CCC(=O)N[C@H](Cc1ccc(Cl)cc1Cl)C(=O)N1CCN(c2ccccc2CNCCc2cccs2)CC1 | –
0.0024 µM | 0.57 µM | CC(=O)N[C@H](Cc1ccc(Cl)cc1Cl)C(=O)N1CCN(c2ccccc2CNCCc2cccs2)CC1 | inhibition [4]: 31%; Ki (Melanocortin receptor 5): 0.73 µM
0.002 µM | 0.95 µM | NCCCC(=O)N[C@H](Cc1ccc(Cl)cc1Cl)C(=O)N1CCN(c2ccccc2CNCCc2cccs2)CC1 | –
0.0029 µM | 0.39 µM | O=C(NCCO)N[C@H](Cc1ccc(Cl)cc1Cl)C(=O)N1CCN(c2ccccc2CNCCc2cccs2)CC1 | inhibition [4]: 8%; Ki (Melanocortin receptor 5): 0.35 µM
0.0024 µM | 1 µM | CC(C)(C)NC(=O)N[C@H](Cc1ccc(Cl)cc1Cl)C(=O)N1CCN(c2ccccc2CNCCc2cccs2)CC1 | –
0.018 µM | – | NCCN[C@H](Cc1ccc(Cl)cc1Cl)C(=O)N1CCN(c2ccccc2CNCCc2cccs2)CC1 | IA (Melanocortin receptor 4 [2]): < 3%
0.0021 µM | 0.86 µM | O=C(NC1CC1)N[C@H](Cc1ccc(Cl)cc1Cl)C(=O)N1CCN(c2ccccc2CNCCc2cccs2)CC1 | –
0.002 µM | 0.56 µM | CN(C)C(=O)N[C@H](Cc1ccc(Cl)cc1Cl)C(=O)N1CCN(c2ccccc2CNCCc2cccs2)CC1 | Ki [3]: 6.8 µM; Ki (Melanocortin receptor 5): 0.35 µM

Second part, the molecule before the results:

SMILES | Ki (Melanocortin receptor 4 [1]) | Ki (Melanocortin receptor 3) | further results
N[C@H](Cc1ccc(Cl)cc1Cl)C(=O)N1CCN(c2ccccc2CNCCc2cccs2)CC1 | 0.094 µM | – | IA (Melanocortin receptor 4 [2]): < 3%
O=C(NCc1ccccc1F)N[C@H](Cc1ccc(Cl)cc1Cl)C(=O)N1CCN(c2ccccc2CNCCc2cccs2)CC1 | 0.005 µM | – | –
O=C(N[C@H](Cc1ccc(Cl)cc1Cl)C(=O)N1CCN(c2ccccc2CNCCc2cccs2)CC1)c1ccccc1 | 0.0031 µM | 1.6 µM | –
O=C(N[C@H](Cc1c[nH]c2ccccc12)C(=O)N1CCN(c2ccccc2CNCCc2cccs2)CC1)OCc1ccccc1 | 2.3 µM | – | –
O=C(N[C@H](Cc1ccc(O)cc1)C(=O)N1CCN(c2ccccc2CNCCc2cccs2)CC1)OCc1ccccc1 | 5.7 µM | – | –
O=C(N[C@H](Cc1cscn1)C(=O)N1CCN(c2ccccc2CNCCc2cccs2)CC1)OCc1ccccc1 | > 10 µM | – | –
O=C(N[C@H](Cc1csc2ccccc12)C(=O)N1CCN(c2ccccc2CNCCc2cccs2)CC1)OCc1ccccc1 | 1.1 µM | – | –
O=C([C@@H](Cc1ccc(Cl)cc1Cl)NCc1nccs1)N1CCN(c2ccccc2CNCCc2cccs2)CC1 | 0.016 µM | – | IA (Melanocortin receptor 4 [2]): < 3%
O=C(N[C@H](Cc1ccc(Cl)cc1Cl)C(=O)N1CCN(c2ccccc2CNCCc2cccs2)CC1)OCc1ccccc1 | 0.023 µM | – | –
O=C(NC1CCCC1)N[C@H](Cc1ccc(Cl)cc1Cl)C(=O)N1CCN(c2ccccc2CNCCc2cccs2)CC1 | 0.0013 µM | 0.58 µM | –
O=C([C@@H](Cc1ccc(Cl)cc1Cl)NCC1CC1)N1CCN(c2ccccc2CNCCc2cccs2)CC1 | 0.018 µM | – | IA (Melanocortin receptor 4 [2]): < 3%
O=C(N[C@H](Cc1cccc2ccccc12)C(=O)N1CCN(c2ccccc2CNCCc2cccs2)CC1)OCc1ccccc1 | 0.42 µM | – | –
NCCC(=O)N[C@H](Cc1ccc(Cl)cc1)C(=O)N1CCN(c2ccccc2CNCCc2cccs2)CC1 | – | – | IA (Melanocortin receptor 4 [5]): 14%
O=C(N[C@H](Cc1ccc(Cl)cc1Cl)C(=O)N1CCN(c2ccccc2CNCCc2cccs2)CC1)N1CCCC1 | 0.0015 µM | 0.67 µM | Ki [3]: 6.9 µM; Ki (Melanocortin receptor 5): 0.16 µM
O=C(N[C@H](Cc1ccc(Cl)cc1)C(=O)N1CCN(c2ccccc2CNCCc2cccs2)CC1)C1CCCNC1 (some centres not stated) | – | – | IA (Melanocortin receptor 4 [5]): 12%
COc1ccc2ccccc2c1CCCCN1CCN(CC(c2ccc(F)cc2)N2CCN(C(C)C)CC2)CC1 (configuration not stated) | 0.0079 µM | – | –
CC(C)CN[C@H](Cc1ccc(Cl)cc1Cl)C(=O)N1CCN(c2ccccc2CNCCc2cccs2)CC1 | 0.023 µM | – | IA (Melanocortin receptor 4 [2]): < 3%
NCCC(=O)N[C@H](Cc1ccc(Cl)cc1Cl)C(=O)N1CCN(c2ccccc2CNCCc2cccs2)CC1 | – | – | IA (Melanocortin receptor 4 [5]): < 3%
O=C(N[C@H](Cc1cnc[nH]1)C(=O)N1CCN(c2ccccc2CNCCc2cccs2)CC1)OCc1ccccc1 | 3.6 µM | – | –
O=C([C@@H](Cc1ccc(Cl)cc1Cl)NCc1ccccc1)N1CCN(c2ccccc2CNCCc2cccs2)CC1 | 0.031 µM | – | IA (Melanocortin receptor 4 [2]): < 3%
